We go through 17 molecules from ChEMBL document CHEMBL3997787, “New pyridazinone-4-carboxamides as new cannabinoid receptor type-2 inverse agonists: Synthesis, pharmacological data and molecular docking” (Eur J Med Chem, 2017).

Experiment [1] has as its target T1, Cannabinoid receptor 1 (Homo sapiens, UniProt P21554). The experiment can be described thus: Displacement of [3H]CP55940 from human CB1 receptor expressed in HEK293 EBNA cell membranes at 4 uM after 90 mins by liquid scintillation and luminescence counting method relative to control. An outline of the steps: (§1)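 Single-concentration screen (4 µM) on transfected-cell membranes with human CB1R (about 8 µg/well, 0.1 nM [³H]CP,55-940, pH 7.4 Tris/MgCl₂/EDTA/0.5 mg/mL BSA) or CB2R (1.33 µg/well, 0.15 nM radioligand, pH 7.5 Tris/MgCl₂/EGTA/1 mg/mL BSA). Incubated 90 min at 30 °C. Nonspecific binding defined with 10 µM WIN 55,212-2; 100% binding taken without compound. Filtered through PEI-soaked GF/C filters and counted.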
In general terms: In a radioligand displacement assay an active substance lowers the binding of a labelled ligand.

For experiment [2], the target named is T2, Cannabinoid receptor 2 (Homo sapiens, UniProt P34972). Put plainly: Displacement of [3H]CP55940 from human CB2 receptor expressed in HEK293 EBNA cell membranes at 4 uM after 90 mins by liquid scintillation and luminescence counting method relative to control. The procedure, abridged:
as §1

The target in experiment [3] is T1, Cannabinoid receptor 1. Put plainly: Displacement of [3H]CP55940 from human CB1 receptor expressed in HEK293 EBNA cell membranes after 90 mins by liquid scintillation and luminescence counting method.
Experiment [4] deals with T2, Cannabinoid receptor 2. The experiment can be described thus: Displacement of [3H]CP55940 from human CB2 receptor expressed in HEK293 EBNA cell membranes after 90 mins by liquid scintillation and luminescence counting method.
The species entered for a further experiment is Homo sapiens. Put plainly: Selectivity ratio of Ki for human CB1 receptor to Ki for human CB2 receptor.
In experiment [5] the target is T2, Cannabinoid receptor 2. Put plainly: Inverse agonist activity at human CB2 receptor expressed in HEK293 EBNA cell membranes after 30 mins by [35S]-GTPgammaS binding assay. Format: functional. An outline of the steps:
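Saponin-permeabilized CB2R membranes (5 µg/well) with 0.3 nM [35S]-GTPγS and 10 µM GDP in 20 mM HEPES, 100 mM NaCl, 10 mM MgCl₂, pH 7.4. Compounds at 10⁻¹² to 10⁻⁵ M, 30 min at 30 °C; nonspecific signal with 10 µM GTPγS. Filtered, washed with 10 mM sodium phosphate and counted. IC50 and Emax from curve fitting, mean ± SEM of at least three triplicate experiments.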
On the technique in general: GTPγS is a poorly hydrolysed GTP analogue; its binding reports G protein activation.

T2 sequence (P34972 whole entry): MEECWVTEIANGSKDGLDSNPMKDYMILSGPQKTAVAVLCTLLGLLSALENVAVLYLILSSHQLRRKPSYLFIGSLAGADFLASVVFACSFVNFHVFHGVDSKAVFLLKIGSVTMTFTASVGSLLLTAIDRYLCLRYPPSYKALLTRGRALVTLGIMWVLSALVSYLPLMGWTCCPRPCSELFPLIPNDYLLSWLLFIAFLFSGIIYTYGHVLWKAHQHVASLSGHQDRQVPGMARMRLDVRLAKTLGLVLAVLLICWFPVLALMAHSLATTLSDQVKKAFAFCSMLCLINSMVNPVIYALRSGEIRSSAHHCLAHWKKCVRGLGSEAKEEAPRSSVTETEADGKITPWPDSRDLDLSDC
T1 sequence (P21554 whole entry): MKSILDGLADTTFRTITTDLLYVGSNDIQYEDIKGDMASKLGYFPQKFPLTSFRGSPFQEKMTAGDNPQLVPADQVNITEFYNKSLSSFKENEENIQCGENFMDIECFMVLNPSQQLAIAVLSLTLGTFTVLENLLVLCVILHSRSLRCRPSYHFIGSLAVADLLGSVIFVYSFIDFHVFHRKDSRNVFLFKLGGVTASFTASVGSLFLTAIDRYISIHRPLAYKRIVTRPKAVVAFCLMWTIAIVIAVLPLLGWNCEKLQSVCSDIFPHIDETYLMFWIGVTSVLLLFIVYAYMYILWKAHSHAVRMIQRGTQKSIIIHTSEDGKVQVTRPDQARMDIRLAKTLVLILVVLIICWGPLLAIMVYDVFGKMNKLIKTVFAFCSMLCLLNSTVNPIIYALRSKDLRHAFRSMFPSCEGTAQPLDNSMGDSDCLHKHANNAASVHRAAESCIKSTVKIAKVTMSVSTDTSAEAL

What is called inhibition is how much of the control response was suppressed. High values mean a strong effect, low ones a weak effect. In general, Ki refers to the equilibrium dissociation constant of an inhibitor or competing ligand from its target. Consider `Cc1cc(-c2cc(C(=O)NCCN3CCOCC3)c(=O)n(Cc3ccc(F)cc3)n2)ccc1Cl`, for which the inhibition on Cannabinoid receptor 1 [1] and at Cannabinoid receptor 2 [2] was over 70% each time. The Ki on Cannabinoid receptor 1 [3] (read-out: Ki) is over 4000 nM; on Cannabinoid receptor 2 [4] (read-out: Ki) it was 311 nM. In the experiment filed under Homo sapiens, the Ratio Ki was over 12.9.

For `O=C(NC1CCCCCC1)c1cc(-c2ccccc2)nn(Cc2ccc(F)cc2)c1=O`, the inhibition on Cannabinoid receptor 1 [1] and on Cannabinoid receptor 2 [2] was over 70% throughout. In addition, the Ki on Cannabinoid receptor 1 [3] (read-out: Ki) turned out to be 33 nM; on Cannabinoid receptor 2 [4] (read-out: Ki), 16 nM. In addition, the Ratio Ki in the experiment filed under Homo sapiens was 2.

By Emax is commonly meant the greatest response seen or fitted, relative to the assay's reference. In general, IC50 refers to the concentration at which inhibition is half-maximal. Higher therefore signals weaker potency in that assay. In the case of `Cc1cc(-c2cc(C(=O)N[C@H]3CC[C@@H](C)CC3)c(=O)n(Cc3ccc(F)cc3)n2)ccc1Cl`, the inhibition at Cannabinoid receptor 1 [1] and on Cannabinoid receptor 2 [2] was over 70% in each case. Besides, the Ki at Cannabinoid receptor 1 [3] (read-out: Ki) is over 4000 nM; on Cannabinoid receptor 2 [4] (read-out: Ki), 2 nM. The Ratio Ki in the experiment filed under Homo sapiens was over 2000. In addition, the Emax on Cannabinoid receptor 2 [5] is -43.8%. The molecule further had an IC50 at Cannabinoid receptor 2 [5] of 20.7 nM.

With `Cc1cc(-c2cc(C(=O)N[C@H]3CC[C@H](C)CC3)c(=O)n(Cc3ccc(F)cc3)n2)ccc1Cl`, the inhibition at Cannabinoid receptor 1 [1] and at Cannabinoid receptor 2 [2] was over 70% each time. Besides, the figures for the inhibition constant (Ki) at Cannabinoid receptor 1 [3] (read-out: Ki) and at Cannabinoid receptor 2 [4] (read-out: Ki) were over 4000 nM and 9 nM, respectively. Also, in the experiment listed under Homo sapiens, the Ratio Ki was over 444.

For the molecule `C[C@H]1CC[C@@H](NC(=O)c2cc(-c3ccccc3)nn(Cc3ccc(F)cc3)c2=O)CC1`, the inhibition at Cannabinoid receptor 1 [1] and on Cannabinoid receptor 2 [2] was over 70% each time. For the same molecule, the results for the inhibition constant Ki at Cannabinoid receptor 1 [3] (read-out: Ki) and on Cannabinoid receptor 2 [4] (read-out: Ki) were 115 nM and 5.7 nM, respectively. Besides, the Ratio Ki in the experiment listed under Homo sapiens came out at 20. Also, the Emax at Cannabinoid receptor 2 [5] is -65.7%. This molecule came in with an IC50 on Cannabinoid receptor 2 [5] of 35.2 nM.

As for `Cc1cc(-c2cc(C(=O)NC34CC5CC(CC(C5)C3)C4)c(=O)n(Cc3ccc(F)cc3)n2)ccc1Cl`, the inhibition on Cannabinoid receptor 1 [1] and at Cannabinoid receptor 2 [2] was over 70% throughout. For the same molecule, the Ki at Cannabinoid receptor 1 [3] (read-out: Ki) was over 4000 nM; at Cannabinoid receptor 2 [4] (read-out: Ki), 3.4 nM. Moreover, in the experiment listed under Homo sapiens, the Ratio Ki was over 1180.

For `O=C(NC12CC3CC(CC(C3)C1)C2)c1cc(-c2ccccc2)nn(Cc2ccc(F)cc2)c1=O`, the Ki entry on Cannabinoid receptor 1 [3] (hek293) and on Cannabinoid receptor 2 [4] (hek293) was “Nd(Insoluble)” throughout.

With `O=C(NC1CCCCC1)c1cc(-c2ccccc2)nn(Cc2ccc(F)cc2)c1=O`, the inhibition on Cannabinoid receptor 1 [1] and on Cannabinoid receptor 2 [2] was over 70% in each case. The Ki on Cannabinoid receptor 1 [3] (read-out: Ki) is 467 nM; at Cannabinoid receptor 2 [4] (read-out: Ki), 44 nM. Also, in the experiment listed under Homo sapiens, the Ratio Ki was 11.

Take `Cc1ccc(Cn2nc(C(=O)N[C@@H]3C(C)(C)[C@@H]4CC[C@@]3(C)C4)cc2-c2ccc(Cl)c(C)c2)cc1`: the Emax at Cannabinoid receptor 2 [5] is -63.2%.

Turning to `Cc1cc(-c2cc(C(=O)NC3CCCCC3)c(=O)n(Cc3ccc(F)cc3)n2)ccc1Cl`, the inhibition at Cannabinoid receptor 1 [1] and at Cannabinoid receptor 2 [2] was over 70% throughout. Further, the Ki was over 4000 nM at Cannabinoid receptor 1 [3] (read-out: Ki) and 4.7 nM on Cannabinoid receptor 2 [4] (read-out: Ki). For the same molecule, the Ratio Ki in the experiment listed under Homo sapiens was over 851. For the same molecule, the Emax on Cannabinoid receptor 2 [5] is -60.7%. The same molecule gave an IC50 at Cannabinoid receptor 2 [5] of 25.3 nM.

For `Cc1ccc(Cn2nc(-c3ccc(Cl)c(C)c3)cc(C(=O)NC3CCCCC3)c2=O)cc1`, the inhibition on Cannabinoid receptor 1 [1] and at Cannabinoid receptor 2 [2] was over 70% throughout. Moreover, the inhibition constant Ki on Cannabinoid receptor 1 [3] (read-out: Ki) was over 4000 nM; on Cannabinoid receptor 2 [4] (read-out: Ki), 240 nM. In the experiment filed under Homo sapiens, the Ratio Ki was over 16.6.

In the case of `O=C(NC1CCCCCC1)c1c2c(nn(Cc3ccc(F)cc3)c1=O)-c1ccccc1C2`, the inhibition on Cannabinoid receptor 1 [1] and at Cannabinoid receptor 2 [2] was over 70% in each case. The Ki on Cannabinoid receptor 1 [3] (read-out: Ki) and on Cannabinoid receptor 2 [4] (read-out: Ki) was over 4000 nM throughout.

As to `Cc1cc(-c2cc(C(=O)NC3CCCCCC3)c(=O)n(Cc3ccc(F)cc3)n2)ccc1Cl`, the inhibition at Cannabinoid receptor 1 [1] and on Cannabinoid receptor 2 [2] was over 70% each time. The Ki was over 4000 nM at Cannabinoid receptor 1 [3] (read-out: Ki) and 4.9 nM on Cannabinoid receptor 2 [4] (read-out: Ki). Moreover, the Ratio Ki in the experiment listed under Homo sapiens was over 816.

`C[C@H]1CC[C@H](NC(=O)c2cc(-c3ccccc3)nn(Cc3ccc(F)cc3)c2=O)CC1`: the inhibition on Cannabinoid receptor 1 [1] and on Cannabinoid receptor 2 [2] was over 70% throughout. In addition, the Ki at Cannabinoid receptor 1 [3] (read-out: Ki) was 322 nM; on Cannabinoid receptor 2 [4] (read-out: Ki), 66 nM. In addition, in the experiment listed under Homo sapiens, the Ratio Ki stood at 5.

With `Cc1cc(-c2cc(C(=O)N[C@@H]3C(C)(C)[C@@H]4CC[C@@]3(C)C4)c(=O)n(Cc3ccc(F)cc3)n2)ccc1Cl`, the inhibition on Cannabinoid receptor 1 [1] and on Cannabinoid receptor 2 [2] was over 70% each time. Moreover, the Ki at Cannabinoid receptor 1 [3] (read-out: Ki) is over 4000 nM; at Cannabinoid receptor 2 [4] (read-out: Ki) it was 2.6 nM. The Ratio Ki in the experiment listed under Homo sapiens was over 1540. For the same molecule, the Emax at Cannabinoid receptor 2 [5] was -58.7%. Also, at Cannabinoid receptor 2 [5], the IC50 was determined as 51.2 nM.

Consider `Cc1ccc(Cn2nc(-c3ccc(Cl)c(C)c3)cc(C(=O)NC3CCCCCC3)c2=O)cc1`, for which the Ki entry at Cannabinoid receptor 1 [3] (hek293) and on Cannabinoid receptor 2 [4] (hek293) was “Nd(Insoluble)” throughout.

With `Cc1ccc(Cn2nc(-c3ccc(Cl)c(C)c3)cc(C(=O)NC34CC5CC(CC(C5)C3)C4)c2=O)cc1`, the Ki result on Cannabinoid receptor 1 [3] (hek293) and at Cannabinoid receptor 2 [4] (hek293) was “Nd(Insoluble)” throughout.
